Measurements of several laboratories.
Protocols differ between the studies behind these lines. pEC50, pIC50: −log10 of the molar value.

SMILES | tested on | assay | conditions | measurement | value
O=c1[nH]cc(F)c(=O)[nH]1 | NRK-52E | cell growth or viability, MTT | 24 h | pIC50 | 4.33
COc1ccc(-c2ccc(-c3ccc(C(=N)N)nc3)s2)cc1 | Malme-3M | cell growth or viability, SRB |  | GI50 | 1840 nM
Cc1cccc2c(C(c3ccc(/C=C/C(=O)O)s3)c3c[nH]c4c(C)cccc34)c[nH]c12 | KG-1 | cell growth or viability | 5 µM, 48 h | inhibition | 1%
CC(=O)NCN1N=C(C)C(=NNn2c(-c3ccccc3)nc3ccccc3c2=O)C1=O | Staphylococcus | microbial growth, broth dilution | 24 h | MIC | 120 µM
OC(CN1CCOCC1)(Cn1cncn1)c1ccc(F)cc1F (stereo not shown) | Aspergillus flavus | microbial growth, broth dilution | 48 h | MIC | 7.8 µg/mL
O=C1NN=C(N=Cc2ccccc2O)C1=NNn1c(-c2ccccc2)nc2ccccc2c1=O | Staphylococcus | microbial growth, broth dilution | 24 h | MIC | 111 µM
Clc1ccccc1C(c1ccccc1)(c1ccccc1)n1ccnc1 | Aspergillus flavus | microbial growth, disc diffusion | 20000 µg/mL | inhibition zone | 24 mm
O=C(O)C(c1c[nH]c2ccccc12)c1c[nH]c2ccccc12 | KG-1 | cell growth or viability | 20 µM, 48 h | inhibition | 23%
COc1ccc(-c2c(-c3ccc(C#N)c(F)c3)nc(N3CCC(N)CC3)n(C)c2=O)cc1F | MOLM-13 | cell growth or viability, resazurin | 96 h | pEC50 | 9.02
C[C@@H]1[C@H](O)[C@@H](C)/C=C/C=C/C=C/C=C/C=C/C=C/C=C/[C@H](O[C@@H]2O[C@H](C)[C@@H](O)[C@H](N)[C@@H]2O)C[C@@H]2O[C@](O)(C[C@@H](O)C[C@@H](O)[C@H](O)CC[C@@H](O)C[C@@H](O)CC(=O)O[C@H]1C)C[C@H](O)[C@H]2C(=O)O | Leishmania panamensis | parasite growth | 24 h, promastigote | pIC50 | 7.00
